Results on five compounds are retold here after ChEMBL document CHEMBL1124737, “Synthesis and alpha 2-adrenoceptor effects of substituted catecholimidazoline and catecholimidazole analogues in human platelets” (J Med Chem, 1990).

Molecules are shown by their SMILES.

For assay [1], the species on record is Homo sapiens. The assay can be described thus: Inhibitory concentration of compound against primary aggregation of induced by R-8. Format: functional, organism-based.
The target of assay [2] is Serotonin (5-HT) receptor. Kind of assay: Inhibition of ADP by the compound in response of SEC. The format is functional, Homo sapiens. An outline of the steps:
(§1)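 Inducer at the minimum concentration giving maximal aggregation; inhibitor added 1 min before it. Dense-granule secretion measured as release of radioactivity. U46619 runs include 1 mM aspirin. IC50 from percent inhibition vs log concentration; 3–5 preparations.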

Assay [3] is filed under the species Homo sapiens. Kind of assay: Inhibition of AA+phentolamine by the compound in response of AGG. Format: functional, organism-based. The gist of the method: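 Citrated platelet-rich plasma from medication-free human volunteers was read by Born turbidometric aggregometry. Phentolamine (1 μM) was added 1 min before the drug and 2 min before arachidonic acid, used at the minimum concentration giving maximal aggregation. IC50 was taken from the maximal change in light transmittance after 4 min, read from percent inhibition versus log concentration plots. Data are from 3–5 preparations.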

For assay [4], the species on record is Homo sapiens. Kind of assay: Inhibition of Arachidonic acid by the compound in response of AGG. The format is functional, organism-based. An outline of the steps:
(§2)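 Human platelet-rich plasma from medication-free volunteers, citrate anticoagulated (9:1). Inducer at the minimum concentration giving maximal aggregation. Inhibitor added 1 min before inducer. Turbidometric (Born) aggregation read as the maximal change in light-transmittance amplitude after 4 min. U46619 runs include 1 mM aspirin. IC50 taken from percent inhibition vs log concentration plots; 3–5 preparations.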

Assay [5] addresses Serotonin (5-HT) receptor. Kind of assay: Inhibition of U-46,619 by the compound in response of SEC. Format: functional, Homo sapiens. An outline of the steps:
as §1

The species entered for assay [6] is Homo sapiens. The assay can be described thus: Inhibition of U-46,619 + phentolamine by the compound in response of AGG. Format: functional, organism-based. An outline of the steps: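 Human citrated platelet-rich plasma was incubated with 1 mM aspirin. Phentolamine (1 μM) was added 1 min before the drug and 2 min before U46619, used at the minimal maximally-aggregating concentration. Turbidometric aggregation was followed, and IC50 was based on the maximal transmittance change at 4 min, from percent inhibition versus log concentration plots. Data are from 3–5 preparations.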

In assay [7] the target is Serotonin (5-HT) receptor. Kind of assay: Inhibition of Arachidonic acid by the compound in response of SEC. Format: functional, Homo sapiens. An outline of the steps: as §1
Assay [8] has as its target Serotonin (5-HT) receptor. Kind of assay: Inhibition of U-46,619 + phentolamine by the compound in response of SEC. Format: functional, Homo sapiens. The gist of the method: (§3)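 Phentolamine 1 μM added 1 min before the test drug and 2 min before the inducer (AA or U46619, at minimum maximally effective concentration). Aspirin 1 mM in U46619 runs. Secretion read as radioactivity release. IC50 from percent inhibition vs log concentration; 3–5 preparations.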

The species entered for assay [9] is Homo sapiens. The assay can be described thus: Inhibition of ADP by the compound in response of AGG. The format is functional, organism-based. The gist of the method:
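The drug was added 1 min before ADP, used at the minimum concentration giving maximal aggregation, in citrated human platelet-rich plasma from medication-free donors. Born turbidometric aggregometry was used. IC50 came from the maximal change in light transmittance after 6 min, using percent inhibition versus log concentration plots. Data are from 3–5 preparations.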

For assay [10], the species on record is Homo sapiens. The assay can be described thus: Inhibition of U-46,619 by the compound in response of AGG. Format: functional, organism-based. The gist of the method:
as §2

Assay [11] is filed under the species Homo sapiens. The assay can be described thus: Stimulatory activity against serotonin secretion (SEC). The format is functional, organism-based.
Assay [12] has as its target Serotonin (5-HT) receptor. Kind of assay: Inhibition of AA+phentolamine by the compound in response of SEC. The format is functional, Homo sapiens. An outline of the steps:
as §3

For assay [13], the species on record is Homo sapiens. Kind of assay: Inhibition potency against primary wave responses to epinephrine. The format is functional, organism-based. As to conditions: read-out: pA2 (converted).
The species named for assay [14] is Homo sapiens. Kind of assay: Log concentration that produces maximum response against epinephrine-induced platelet aggregation (primary wave AGG). The format is functional, organism-based.
The species named for assay [15] is Homo sapiens. The assay can be described thus: Effective concentration for secondary wave aggregation was determined. The format is functional, organism-based.
The species named for assay [16] is Homo sapiens. Kind of assay: Effective concentration for primary wave aggregation was determined. Format: functional, organism-based. The gist of the method:
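Citrated (9:1) platelet-rich plasma from medication-free human donors. Compound given alone to platelets preincubated 1 min with 1 mM aspirin. Born turbidometric aggregation, maximal change in light transmittance amplitude. EC50 taken from individual plots of percent response versus log concentration. Values in parentheses give number of experiments.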

For assay [17], the species on record is Homo sapiens. Kind of assay: Log concentration that produces maximum response against epinephrine-induced platelet aggregation. Format: functional, organism-based.

Turning to `COC(=O)[C@@H]1[C@H]2C[C@H]3c4[nH]c5ccccc5c4CCN3C[C@@H]2CC[C@@H]1O` [YOHIMBINE], 1.1 µM corresponded to half-maximal inhibition in the assay listed under Homo sapiens [1] (IC50).

For `Cl.Oc1ccc(Cc2ncc[nH]2)cc1O`, the “Log IC50” value in assay [2] is listed as -3.46; in assay [5], -2.81; in assay [7], -3.18; in [8] it was -3.09; in assay [12], -3.79. Also, the 50% inhibitory concentration (IC50) (in general, the concentration needed to halve the response being measured) in the assay listed under Homo sapiens [3] was 145 µM; in the assay listed under Homo sapiens [4] it was 661 µM; in the assay filed under Homo sapiens [6] it was 741 µM; in the assay listed under Homo sapiens [9] it was 263 µM; in the assay filed under Homo sapiens [10], 1620 µM; in the assay listed under Homo sapiens [11], 36.3 µM.

As to `Oc1ccc(C[C@H]2CNC=N2)cc1O`, the Kb in the assay listed under Homo sapiens [13] was 3.24 µM.

Consider `Oc1ccc(C[C@@H]2CNC=N2)cc1O`, for which the EC50 (in general, the midpoint of the concentration-response curve) in the assay listed under Homo sapiens [14] was 5.13 µM; in the assay listed under Homo sapiens [15], 4.89 µM; in the assay filed under Homo sapiens [16], 5.03 µM.

In the assay listed under Homo sapiens [17], `Oc1ccc(C(O)c2ncc[nH]2)cc1O` (configuration not stated) had an EC50 of 38.9 µM.
